Data published in ChEMBL document CHEMBL3600305, “Flemingin-Type Prenylated Chalcones from the Sarawak Rainforest Plant Desmodium congestum” (J Nat Prod, 2015).
pIC50: −log10 of the molar value. ≈ marks a conversion by molar mass, not a printed value.

How the values were obtained:
Escherichia coli = experiment: Antibacterial activity against Escherichia coli ATCC 25922 after 24 hrs; type: functional
Summary of the method: (§1)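 Broth microdilution in MHB. Overnight cultures at 37 °C with shaking, diluted 40-fold and grown 2−3 h to mid-log, then added at final 5 × 10^5 CFU/mL. Compounds in 2-fold series, final 0.015−32 μg/mL, in duplicate. Incubated 24 h at 37 °C. MIC read visually as lowest concentration with no visible growth. Vancomycin, daptomycin and colistin as controls.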

Enterococcus faecium = experiment: Antibacterial activity against multidrug-resistant Enterococcus faecium ATCC 51559 expressing VanA after 24 hrs; type: functional; settings: ATCC 51559, 24 h
Summary of the method: (§2)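 Broth microdilution in MHB. Overnight cultures grown at 37 °C with shaking, diluted 40-fold and grown 2−3 h to mid-log, then added at a final 5 × 10^5 CFU/mL. Compounds in 2-fold serial dilution, final 0.015−32 μg/mL, in duplicate. Incubated 24 h at 37 °C. MIC read visually as the lowest concentration with no visible growth. Vancomycin, daptomycin and colistin served as controls.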

Staphylococcus aureus [1] = experiment: Antibacterial activity against methicillin-resistant and glycopeptide-intermediate Staphylococcus aureus NRSA-NRS 1 after 24 hrs; type: functional; settings: NRSA-NRS 1, 24 h; summary of the method: as §2
Staphylococcus aureus [2] = experiment: Antibacterial activity against methicillin-resistant Staphylococcus aureus ATCC 43300 after 24 hrs; type: functional; settings: ATCC 43300, 24 h; summary of the method: as §2
HEK293 = experiment: Cytotoxicity against human HEK293 cells after 24 hrs; type: cell-based; settings: HEK293, 24 h
Summary of the method: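 HEK293 cells seeded at 3000/well in DMEM with 10% FBS, attached 24 h at 37 °C, 5% CO2. Compounds from 1.28 mg/mL DMSO stock in 1:3 serial dilutions, final DMSO 1%, 24 h exposure. Resazurin 10 μM added for 2 h; fluorescence ex/em 560/590 nm. Four replicates; viability normalised to 1% DMSO and negative controls. Tamoxifen positive control.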

Staphylococcus aureus [3] = experiment: Antibacterial activity against glycopeptide-intermediate Staphylococcus aureus NRSA-NRS 17 after 24 hrs; type: functional; settings: NRSA-NRS 17, 24 h; summary of the method: as §1
Enterococcus faecalis = experiment: Antibacterial activity against Enterococcus faecalis clinical isolate expressing VanA after 24 hrs; type: functional; summary of the method: as §2
Streptococcus pneumoniae = experiment: Antibacterial activity against multidrug-resistant Streptococcus pneumoniae ATCC 700677 after 24 hrs; type: functional; settings: ATCC 700677, 24 h; summary of the method: as §2

Row | Compound | MIC (Escherichia coli; ATCC 25922, 24 h) [µg/mL] | MIC (Enterococcus faecium) [µg/mL] | MIC (Staphylococcus aureus [1]) [µg/mL] | MIC (Staphylococcus aureus [2]) [µg/mL] | pIC50 (HEK293) | MIC (Staphylococcus aureus [3]) [µg/mL] | MIC (Enterococcus faecalis) [µg/mL] | MIC (Streptococcus pneumoniae) [µg/mL] | MIC (Escherichia coli) [µg/mL]
1 | COc1cc(C(=O)/C=C/c2cc(O)ccc2O)c(O)c2c1OC(C)(CCC=C(C)C)C=C2 (stereo not drawn) | > 32 | 32 (≈ 73.3 µM) | 32 (≈ 73.3 µM) | 32 (≈ 73.3 µM) | 4.68 | > 32 | 16 (≈ 36.7 µM) | 32 (≈ 73.3 µM) | –
2 | COc1cc(C(=O)/C=C/c2cccc(O)c2O)c(O)c2c1OC(C)(CCC=C(C)C)C=C2 (stereo not drawn) | > 32 | 32 (≈ 73.3 µM) | 32 (≈ 73.3 µM) | 32 (≈ 73.3 µM) | 4.43 | > 32 | 16 (≈ 36.7 µM) | 32 (≈ 73.3 µM) | –
3 | COLISTIN | – | – | – | – | – | – | – | – | 0.25
4 | CN[C@H](CC(C)C)C(=O)N[C@H]1C(=O)N[C@@H](CC(N)=O)C(=O)N[C@H]2C(=O)N[C@H]3C(=O)N[C@H](C(=O)N[C@H](C(=O)O)c4cc(O)cc(O)c4-c4cc3ccc4O)[C@H](O)c3ccc(c(Cl)c3)Oc3cc2cc(c3O[C@@H]2O[C@H](CO)[C@@H](O)[C@H](O)[C@H]2O[C@H]2C[C@](C)(N)[C@H](O)[C@H](C)O2)Oc2ccc(cc2Cl)[C@H]1O [VANCOMYCIN] | – | > 32 | 8 (≈ 5.52 µM) | – | – | 8 (≈ 5.52 µM) | > 32 | 2 (≈ 1.38 µM) | –
5 | CCCCCCCCCC(=O)N[C@@H](Cc1c[nH]c2ccccc12)C(=O)N[C@H](CC(N)=O)C(=O)N[C@@H](CC(=O)O)C(=O)N[C@@H]1C(=O)NCC(=O)N[C@@H](CCCN)C(=O)N[C@@H](CC(=O)O)C(=O)N[C@H](C)C(=O)N[C@@H](CC(=O)O)C(=O)NCC(=O)N[C@H](CO)C(=O)N[C@@H]([C@H](C)CC(=O)O)C(=O)N[C@@H](CC(=O)c2ccccc2N)C(=O)O[C@@H]1C | – | 16 (≈ 9.87 µM) | 16 (≈ 9.87 µM) | 1.2 (≈ 0.74 µM) | – | 8 (≈ 4.94 µM) | 8 (≈ 4.94 µM) | 2 (≈ 1.23 µM) | –
